Results published in ChEMBL document CHEMBL1153610, “Synthesis and antiprotozoal activities of dicationic bis(phenoxymethyl)benzenes, bis(phenoxymethyl)naphthalenes, and bis(benzyloxy)naphthalenes” (Eur J Med Chem, 2009).
Calls of active or inactive are those of the source. The rule behind the calls is not given here.

Columns and labels:
[1] = Selectivity index, ratio of IC50 for rat L6 cells to IC50 for Trypanosoma brucei rhodesiense STIB900; type: toxicity, cell-based; conditions: read-out: Ratio IC50
[2] = Selectivity index, ratio of IC50 for rat L6 cells to IC50 for chloroquine-resistant Plasmodium falciparum K1; type: toxicity, cell-based; conditions: read-out: Ratio IC50
[3] = system: L6; assay: Cytotoxicity against rat L6 cells; type: cell-based
Method in brief: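 Rat L6 myoblasts served as the cytotoxicity measure. IC50 is the average of duplicate determinations.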

[4] = system: Trypanosoma brucei rhodesiense; assay: Antitrypanosomal activity against Trypanosoma brucei rhodesiense STIB900; type: functional, organism-based
[5] = system: Plasmodium falciparum; assay: Antimalarial activity against chloroquine-resistant Plasmodium falciparum K1; type: functional, organism-based
[6] = system: Leishmania donovani; assay: Antileishmanial activity against Leishmania donovani MHOM/SD/62/1S-CL2D amastigotes; type: functional, organism-based
Method in brief: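 IC50 taken as the average of duplicate determinations against L. donovani.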

[7] = Selectivity index, ratio of IC50 for rat L6 cells to IC50 for Leishmania donovani MHOM/SD/62/1S-CL2D amastigotes; type: toxicity, cell-based; conditions: read-out: Ratio IC50
[8] = system: Trypanosoma brucei rhodesiense; assay: Antitrypanosomal activity against Trypanosoma brucei rhodesiense STIB900 infected NMRI mouse assessed mean survival time at 10 mg/kg, ip dosed for 4 days; type: functional; conditions: route intraperitoneal
[9] = system: Trypanosoma brucei rhodesiense; assay: Antitrypanosomal activity against Trypanosoma brucei rhodesiense STIB900 infected NMRI mouse assessed mean survival time at 20 mg/kg, ip dosed for 4 days; type: functional; conditions: route intraperitoneal
[10] = system: Trypanosoma brucei rhodesiense; assay: Antitrypanosomal activity against Trypanosoma brucei rhodesiense STIB900 infected NMRI mouse assessed as infection cure rate at 20 mg/kg, ip dosed for 4 days; type: functional, organism-based; parameters: dose 20 mg/kg
Method in brief: (§1)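 Mice infected with T. b. rhodesiense STIB900 were dosed intraperitoneally once daily for 4 days. Outcome was scored as cured/infected animals out of groups of four, plus mean survival days post infection for mice showing parasitemia relapse.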

[11] = system: Trypanosoma brucei rhodesiense; assay: Antitrypanosomal activity against Trypanosoma brucei rhodesiense STIB900 infected NMRI mouse assessed mean survival time at 100 mg/kg, po dosed for 4 days; type: functional
[12] = system: Trypanosoma brucei rhodesiense; assay: Antitrypanosomal activity against Trypanosoma brucei rhodesiense STIB900 infected NMRI mouse assessed as infection cure rate at 100 mg/kg, po dosed for 4 days; type: functional, organism-based; parameters: dose 100 mg/kg
Method in brief: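 Mice infected with T. b. rhodesiense STIB900 received oral doses once daily for 4 days. Cure was scored as cured/infected animals, with mean survival days post infection for relapsing mice.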

[13] = system: Mus musculus; assay: Toxicity in ip dosed NMRI mouse infected with Trypanosoma brucei rhodesiense STIB900; type: organism-based; conditions: in vivo
[14] = system: Trypanosoma brucei rhodesiense; assay: Antitrypanosomal activity against Trypanosoma brucei rhodesiense STIB900 infected NMRI mouse assessed mean survival time at 4 mg/kg, ip dosed for 4 days; type: functional; conditions: route intraperitoneal
[15] = system: Trypanosoma brucei rhodesiense; assay: Antitrypanosomal activity against Trypanosoma brucei rhodesiense STIB900 infected NMRI mouse assessed as infection cure rate at 4 mg/kg, ip dosed for 4 days; type: functional, organism-based; parameters: dose 4 mg/kg
[16] = system: Trypanosoma brucei rhodesiense; assay: Antitrypanosomal activity against Trypanosoma brucei rhodesiense STIB900 infected NMRI mouse assessed mean survival time at 5 mg/kg, ip dosed for 4 days; type: functional; conditions: route intraperitoneal
[17] = system: Trypanosoma brucei rhodesiense; assay: Antitrypanosomal activity against Trypanosoma brucei rhodesiense STIB900 infected NMRI mouse assessed as infection cure rate at 10 mg/kg, ip dosed for 4 days; type: functional, organism-based; parameters: dose 10 mg/kg; method in brief: as §1
[18] = system: Trypanosoma brucei rhodesiense; assay: Antitrypanosomal activity against Trypanosoma brucei rhodesiense STIB900 infected NMRI mouse assessed as infection cure rate at 5 mg/kg, ip dosed for 4 days; type: functional, organism-based; parameters: dose 5 mg/kg; method in brief: as §1

SMILES	selectivity ratio [1]	selectivity ratio [2]	IC50 [3]	IC50 [4]	IC50 [5]	IC50 [6]	selectivity ratio [7]	Survival [8]	Survival [9]	Activity [10]	Survival [11]	Activity [12]	Activity [13]	Survival [14]	Activity [15]	Survival [16]	Activity [17]	Activity [18]
CC(C)NC(=N)c1cccc(OCc2ccccc2COc2cccc(C(=N)NC(C)C)c2)c1	> 126	> 1470	> 162000 nM	1280 nM	111 nM	> 30000 nM	< 5.41											
c1cc(OCc2ccccc2COc2cccc(C3=NCCN3)c2)cc(C2=NCCN2)c1	2.75	184	66500 nM	24200 nM	362 nM	> 100000 nM	< 0.665											
CC(C)NC(=N)c1ccc(OCc2ccc(COc3ccc(C(=N)NC(C)C)cc3)c3ccccc23)cc1	134	625	41800 nM	313 nM	66.9 nM	9730 nM	4.29											
CC(C)NC(=N)c1ccc(OCc2ccccc2COc2ccc(C(=N)NC(C)C)cc2)cc1	97	15000	163000 nM	1680 nM	10.9 nM	11700 nM	14											
N=C(N)c1ccc(OCc2cccc(COc3ccc(C(=N)N)cc3)c2)cc1	4350	357	9140 nM	2.1 nM	25.6 nM	3260 nM	2.8	>35.5 days										
N=C(N)c1ccc(OCc2ccc(COc3ccc(C(=N)N)cc3)cc2)cc1	600	194	12400 nM	20.7 nM	64 nM	1320 nM	9.4		32 days	inactive								
N=C(NO)c1cccc(OCc2cccc(COc3cccc(C(=N)NO)c3)c2)c1	1.12	4.12	8600 nM	7710 nM	2090 nM	> 50000 nM	< 0.172				14.5 days	inactive						
CC(C)NC(=N)c1cccc(OCc2ccc(COc3cccc(C(=N)NC(C)C)c3)cc2)c1	72.4	1830	87000 nM	1200 nM	47.4 nM	14800 nM	5.89											
c1cc(COc2ccc(C3=NCCN3)cc2)ccc1COc1ccc(C2=NCCN2)cc1	79.5	1680	30200 nM	380 nM	18 nM	1900 nM	15.9		15 days	inactive								
N=C(NO)c1ccc(OCc2cccc(COc3ccc(C(=N)NO)cc3)c2)cc1	< 0.104	< 0.628	6530 nM	> 62600 nM	> 10400 nM	> 100000 nM	< 0.0653				>38.3 days							
CONC(=N)c1ccc(OCc2cccc(COc3ccc(C(=N)NOC)cc3)c2)cc1	> 1.11	> 3.46	> 33600 nM	30400 nM	> 9720 nM	> 100000 nM	< 0.336				6 days	inactive						
N=C(N)c1ccc(OCc2ccc(COc3ccc(C(=N)N)cc3)c3ccccc23)cc1	121	224	28300 nM	234 nM	126 nM													
N=C(N)c1cccc(OCc2ccccc2COc2cccc(C(=N)N)c2)c1	602	775	84600 nM	140 nM	109 nM	5500 nM	15.4	>27.3 days					Toxic					
N=C(N)c1cccc(OCc2ccc(COc3cccc(C(=N)N)c3)cc2)c1	103	119	8020 nM	77.8 nM	67.7 nM	> 200000 nM	< 0.0401		19.5 days	inactive								
Nc1nc(N)nc(Nc2ccc([As]3SCC(CO)S3)cc2)n1 (stereo unspecified) [MELARSOPROL]	1220													>60 days	Active			
c1cc(OCc2ccc(COc3cccc(C4=NCCN4)c3)cc2)cc(C2=NCCN2)c1	13.9	175	19800 nM	1420 nM	113 nM	> 200000 nM	< 0.099											
N=C(N)c1ccc(OCc2cc(COc3ccc(C(=N)N)cc3)c3ccccc3c2)cc1	212	1250	68800 nM	325 nM	55.1 nM				12 days	inactive								
CC(C)NC(=N)c1ccc(OCc2cccc(COc3ccc(C(=N)NC(C)C)cc3)c2)cc1	> 2490	> 46900	> 169000 nM	68 nM	3.6 nM	7270 nM	> 23.2	>60 days								>51.5 days	Active	Active
c1cc(COc2ccc(C3=NCCN3)cc2)cc(COc2ccc(C3=NCCN3)cc2)c1	2670	6860	123000 nM	46.2 nM	18 nM	3990 nM	30.9		22.8 days	inactive								
N=C(N)c1ccc(OCCCCCOc2ccc(C(=N)N)cc2)cc1 [PENTAMIDINE]									42.8 days	inactive								
c1ccc(COc2ccc(C3=NCCN3)cc2)c(COc2ccc(C3=NCCN3)cc2)c1	168	10500	109000 nM	647 nM	10.4 nM	3660 nM	29.8											
CC(C)NC(=N)c1ccc(OCc2ccc(COc3ccc(C(=N)NC(C)C)cc3)cc2)cc1	> 2230	> 9820	> 167000 nM	74.8 nM	17 nM	7990 nM	> 20.9						Toxic			17 days		inactive
N=C(N)c1ccc(-c2ccc(-c3ccc(C(=N)N)cc3)o2)cc1 [FURAMIDINE]				3.2 nM														
N=C(N)c1ccc(OCc2ccccc2COc2ccc(C(=N)N)cc2)cc1	209	197	30100 nM	144 nM	153 nM	3820 nM	7.87		13.5 days	inactive								
N=C(N)c1cccc(OCc2cccc(COc3cccc(C(=N)N)c3)c2)c1	1360	3360	64200 nM	47.3 nM	19.1 nM											17 days		inactive
N=C(N)c1ccc(COc2ccc3cc(OCc4ccc(C(=N)N)cc4)ccc3c2)cc1			19300 nM	2360 nM		7120 nM												
